Measurements taken from PubChem BioAssay AID1040 (The Scripps Research Institute Molecular Screening Center, 2008).
“And” between values parts separate entries of the source, which are not always exact repeats. Identical values can stand only once. In all, about 200,000 compounds went through this assay and about 2,000 (1%) were called active.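 Rule for the calls: active = inhibition above the campaign mean inhibition of all tested compounds plus 3 SD (cut at about 20% in these data); inactive = the rest.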 This excerpt belongs to a sample that is enriched for actives.

biological target: Neuropeptide Y receptor type 1 (Homo sapiens) (UniProt P25929); assay: blockers of human neuropeptide Y Y1 receptor – cell-based, primary screen (AID 1040); conditions: HEK293-CNG Y1 cells, membrane potential fluorescence; at 3.6 µM; active compounds read high; NPY at EC95, then isoproterenol;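 note: 0% = DMSO wells given NPY plus isoproterenol and 100% = isoproterenol alone without NPY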
Summary of the method: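 Material: HEK293 Y1/CNG channel cell line; also added: NPY (25 nM), isoproterenol (1 µM), Ro 20-1724 (25 µM); doses: one concentration, 3.6 µM, in 0.4% DMSO; schedule: compound incubation 1 h at room temperature, readout 45 min post-stimulation; technique: membrane potential fluorescence; measure: fluorescence ratio normalized to % inhibition between controls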

Sequence of Neuropeptide Y receptor type 1 (Homo sapiens) (P25929 whole entry, looked up): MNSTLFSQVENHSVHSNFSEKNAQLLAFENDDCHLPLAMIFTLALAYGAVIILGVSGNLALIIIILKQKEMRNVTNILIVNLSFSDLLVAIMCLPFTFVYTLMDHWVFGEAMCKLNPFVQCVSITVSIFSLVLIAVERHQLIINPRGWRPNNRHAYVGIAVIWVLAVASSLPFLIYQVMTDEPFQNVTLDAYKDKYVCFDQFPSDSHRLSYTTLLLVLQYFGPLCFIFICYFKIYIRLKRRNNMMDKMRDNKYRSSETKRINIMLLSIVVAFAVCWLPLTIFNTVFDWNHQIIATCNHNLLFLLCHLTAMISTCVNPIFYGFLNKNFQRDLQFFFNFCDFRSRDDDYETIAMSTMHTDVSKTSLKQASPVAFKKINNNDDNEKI

inhibition, inactive:
COc1ccc2[nH]c3c(=O)n(Cc4ccco4)cnc3c2c1 1.7%
c1ccc(-c2oc3ncnc(N4CCOCC4)c3c2-c2ccccc2)cc1 4.24%
Cc1ccc(C)c2[nH]c(=O)c(CCNC(=O)c3cccs3)cc12 1.69%
CC(=O)N(CC1CCCO1)C1(C(=O)NC2CCCC2)CCCCC1 (centres undefined) 1.44%
O=C(/C=C/c1ccc(OCc2c(F)cccc2Cl)cc1)N1CCOCC1 5.45%
CC(=O)N1CCN(S(=O)(=O)c2cccc(C(=O)NC3CCC(C)CC3)c2)CC1 (centres undefined) 1.65%
COC(=O)c1ccc(NC(=S)NN2CCOCC2)cc1 4.27%
O=C(c1ccc(CSc2ccccc2)cc1)N1CCCCCC1 -0.16%
Cc1ccc(S(=O)(=O)NC(C(=O)N2CCOCCOCCOCCOCC2)c2ccccc2)cc1 (centres undefined) 5.72%
Cc1ccc2cc(CN(c3ccc(C)c(C)c3)S(C)(=O)=O)c(=O)[nH]c2c1 -0.43%
O=C(O)CCCCOn1ccnc1 4.94%
CN(Cc1ccccc1)Cc1ccccc1F 0.6%
CC1CN(CCOc2ccccc2[N+](=O)[O-])CC(C)O1 (centres undefined) -1.43%
COC(=O)Nc1sc2nc(C)cc(C)c2c1-n1cccc1 0.35%
Cc1cc(C)nc(NS(=O)(=O)c2ccc(N/C=C\C(=O)c3cccs3)cc2)n1 1.24%
Clc1ccc(-c2cc(COc3ccccc3)no2)cc1Cl 5%
O=C(CC1SCCNC1=O)Nc1ccc(Cl)cc1 (centres undefined) 6.74%
O=C(CC1NCCNC1=O)Nc1cc(Cl)cc(Cl)c1 (centres undefined) 0.62%
COc1ccc2nc(SCc3ccccc3)nc(C)c2c1 4.78%
Cc1ccc(CSc2nc3[nH]ncc3c(=O)[nH]2)cc1 7.17%
CC(C)C(c1nnnn1C1CCCC1)N1CCN(c2ccccc2F)CC1 (centres undefined) 10.8%
CCCCOC(=O)Nc1sc2nc(C)cc(C)c2c1-n1cccc1 2.5%
CN1CCN(CCCCOc2ccccc2-c2ccccc2)CC1 12.9%
COc1cc(SC)ccc1C(=O)Nc1cc(C)ccn1 4.33%
Cc1nc(Cl)c2oc3ccccc3c2n1 3.46%
CC1CCCN(CCOCCOc2ccccc2-c2ccccc2)C1 (centres undefined) 12.5%
CCOC(=O)CSc1nc2c(c(=O)n(C)c(=O)n2C)n1Cc1ccccc1F 1.86%
CC1COc2ccccc2N1C(=O)c1cccnc1Cl (centres undefined) 1.41%
c1ccc(-c2[nH]ncc2-c2nc3ccccc3[nH]2)cc1 -3.83%
Cc1ccc(OCCCn2c(=O)oc3ccccc32)cc1 8.49%
CC(=O)c1nn(-c2cccc(Br)c2)cc1C(=O)c1cccc2ccccc12 -2.46%
O=C(NCCc1ccc(F)cc1)c1n[nH]c2ccccc12 -0.22%
C/C(=N\N)c1c(-c2ccccc2)c2cc(Br)ccc2[nH]c1=O -0.69%
O=C(CCc1nnc(CCCCc2ccccc2)o1)NC(c1cccnc1)C(F)(F)F (centres undefined) 3.83%
CN(C)c1ccc(C(CNC(=O)c2ccc(F)cc2)c2c[nH]c3ccccc23)cc1 (centres undefined) -7.11%
O=C(Nc1cccc(Cl)c1)c1cc([N+](=O)[O-])ccc1N1CCN(CCO)CC1 0.17%
COc1ccc(C(CC(=O)O)NC(=O)Cc2ccccc2)cc1 (centres undefined) -4.05%
CCOC(=O)c1cn(Cc2cccc(C)c2)nn1 -0.81%
CCC1(CC)Cc2ccccc2-c2nc3ccccc3c(=O)n21 12.8%
CC(=O)Nc1cccc(-c2nc3ccccc3s2)c1C 3.27%
OCCC1CN(Cc2cccc(OC3CCCC3)c2)CCN1Cc1ccsc1 (centres undefined) 7.81%
O=C(Nc1cccc(F)c1)c1ccc(S(=O)(=O)N2CCCC2)cc1 -0.82%
CC(=O)c1cc(-c2ccccc2)n(CCC(=O)NC2CCCCCC2)c1C 2.33%
O=S(=O)(Nc1ccc2cn[nH]c2c1)c1ccccc1 -1.06%
O=C(NCc1ccccn1)c1cc(-c2ccccc2Cl)on1 9.55%
Cn1cnnc1SCC(=O)NNC(=O)COc1ccc(Br)cc1 10.5%
O=C(NC(c1ccccc1)c1ccccc1)N1CCN(CCO)CC1 3.34%
Cc1cc(O)ccc1-c1cnc2ccccc2n1 -0.67%
COc1ccccc1C(=O)Nc1ccc(NC(=O)c2ccco2)c(C)c1 2.31%
Cc1cccc(NC(=S)Nc2ccc(Br)cc2)c1 3.74%
CN(C)CCCO/N=C(\c1ccccc1)c1ccncc1 -1.1%
CC(=O)c1c(C)[nH]c(C(=O)COC(=O)c2cccc(S(=O)(=O)N(C)c3ccccc3)c2)c1C 2.37%
O=C(Nc1nc2ccc([N+](=O)[O-])cc2s1)c1ccc(S(=O)(=O)N2CCCc3ccccc32)cc1 -0.71%
CCCc1[nH]nc2c1C(C1CC=CCC1)C(C#N)=C(N)O2 (centres undefined) -5.43%
CCn1c(COc2ccccc2)nnc1SCC(=O)NCc1ccco1 -4.68%
CCN(CCCNC(=O)CSc1cc(=O)n(C)c2cc(Cl)ccc12)Cc1ccccc1 1.58%
Cc1cccc2cc(CN(Cc3ccc4c(c3)OCO4)Cc3nnnn3C3CCCC3)c(=O)[nH]c12 -4.12%
CC(NC(=S)NC1CCCCC1)C(c1ccccc1)N1CCOCC1 (centres undefined) 0.27%
CCCOC(=O)c1[nH]c2c(c1C)C(=O)CC(c1cc(OC)c(OC)c(OC)c1)C2 (centres undefined) -8.2%
CCc1cccc(NC(=O)CCNS(=O)(=O)c2cccc3nonc23)c1 0.89%
O=C(CN1CCN(C(=O)c2ccco2)CC1)Nc1ccc2c(c1)OCO2 0.97%
CCS(=O)(=O)Nc1ccc(C2=NN(C(C)=O)C(c3cccs3)C2)cc1 (centres undefined) -0.01%
Cc1ccc(Cl)cc1N1CCN(C(=O)c2cccc3c(=O)c(C)c(-c4ccccc4)oc23)CC1 4.2%
CCC(=O)Nc1ccc(S(=O)(=O)NCC2CCCO2)cc1 (centres undefined) -5.94%
COc1ccc(-c2nnc(SCC(=O)c3ccc4c(c3)OCCO4)o2)cc1 -4.74%
Cc1ccc2c(c1)C1CN(C)CCC1N2C(=S)Nc1ccc(Cl)cc1Cl (centres undefined) 0.03%
CSc1ccc(S(=O)(=O)NC2CCCCC2)cc1 -0.27%
CC(=O)N(CCCN(C)C)c1nc2ccc(C)cc2s1 -0.43%
COc1ccc(N2CCN(C(c3cc4ccc(C)cc4[nH]c3=O)c3nnnn3C3CCCC3)CC2)cc1 (centres undefined) 0.99%
COCCNC(=O)C(c1ccc(C)o1)N(Cc1ccccc1)C(=O)Cn1nnc2ccccc21 (centres undefined) 7.77%
COc1ccc(C(=O)Nc2c(Cl)cc(Cl)cc2C(=O)N2CCC(C)CC2)cc1 7.28%
Cc1cc2c(c(=O)n1C)C(C(C)C)C(C#N)=C(N)O2 (centres undefined) 9.44%
O=c1c2ccccc2c(-c2ccccc2)nn1Cc1ccccc1 0.35%
Cc1ccc2nc(-c3ccc(NC(=O)c4cccnc4)cc3)oc2c1 -0.59%
O=C(Nc1ccc(F)cc1)N1CCCC(c2nc3c(nnn3Cc3ccccc3Cl)c(=O)[nH]2)C1 (centres undefined) -6.56%
O=C(O)/C=C/c1cn(-c2ccccc2)nc1-c1cccs1 3.05%

inhibition, active:
O=C1c2ccccc2C(=O)N1c1ccccc1S(=O)C(F)(F)F (centres undefined) 21.4%
O=c1c2ccccc2nc2n1C1(CCCCC1)Cc1ccccc1-2 32%
CC(=O)OC(C)C[N+](C)(C)C (centres undefined) 25.2%
CC(C)Cn1cnc2c1c(=O)n(CC(O)c1ccccc1)c(=O)n2CC(C)C (centres undefined) 20.6%
c1ccc(-c2ccccc2OCCN2CCCCC2)cc1 22.3%
Cc1cccc(NC(=S)NCCN(C2CCCCC2)C2CCCC2)c1 21.2%
COc1ccc(C)c(Cn2c(-c3nonc3N)nc3ccccc32)c1 20.2%
Cc1ccc(OCC(=O)Nc2cccc3c2CCCC3)cc1C 21.6%
COC(=O)C1=C(Nc2ccc(C)cc2)C=C(C)C(C(=O)OC)C1c1ccc(F)cc1 (centres undefined) 32.6%
COc1ccccc1N1CCN(C(=O)CN(Cc2ccc(Cl)cc2)S(C)(=O)=O)CC1 20.4%
COc1ccc(C(=O)CSc2nnc(COc3ccccc3)n2Cc2ccco2)cc1 24.4%
CC(Nc1nc(N2CCN(CCO)CC2)nc2ccccc12)c1ccccc1 (centres undefined) 22.2%
O=C(NC(Nc1nc2ccc([N+](=O)[O-])cc2s1)(C(F)(F)F)C(F)(F)F)c1ccccc1 32.9%
CC(=O)N1CC(C)c2scc(C)[n+]2-c2ccccc21 (centres undefined) 23.1%
COc1ccc(C(c2nnnn2C2CCCCC2)N2CCN(c3ccccc3F)CC2)cc1 (centres undefined) 23.3%
Cc1cc(C(C)(C)C)oc1C(=O)N(CC(=O)NC1CCCC1)Cc1ccc(Cl)cc1 28.1%
Cc1ccc(C(=O)C[n+]2cc(-c3ccccc3)n3c2CCCCC3)cc1 30.8% and 55.8%
COc1ccc(OC)c(NC(=O)CSc2nc(N)c(-c3ccccc3)c(=O)[nH]2)c1 30.3%
